Laboratory results reported in ChEMBL document CHEMBL4706662, “Design and Evaluation of Peptide Dual-Agonists of GLP-1 and NPY2 Receptors for Glucoregulation and Weight Loss with Mitigated Nausea and Emesis” (J Med Chem, 2021).
The source made the active and inactive calls. The rule behind the calls is not given here. Square brackets hold non-standard residues; d marks the D form. Peptide text beside a SMILES is read from it. ξ: configuration not given here. ξF = NC(Cc1ccccc1)C(=O)O

How the values were obtained:
[1] = test system: Rattus norvegicus; assay: Effect on glucose clearance in Sprague-Dawley rat model of DIO at 10 nmol/kg dosed daily for 5 days; format: functional, organism-based; conditions: time 5.0 day
[2] = target: T1, Glucagon-like peptide 1 receptor (Homo sapiens, UniProt P43220); assay: Agonist activity at human GLP-1R expressed in HEK293 cells assessed as stimulation of cAMP accumulation by FRET assay; format: functional, cell-based
T1 sequence (P43220 whole entry): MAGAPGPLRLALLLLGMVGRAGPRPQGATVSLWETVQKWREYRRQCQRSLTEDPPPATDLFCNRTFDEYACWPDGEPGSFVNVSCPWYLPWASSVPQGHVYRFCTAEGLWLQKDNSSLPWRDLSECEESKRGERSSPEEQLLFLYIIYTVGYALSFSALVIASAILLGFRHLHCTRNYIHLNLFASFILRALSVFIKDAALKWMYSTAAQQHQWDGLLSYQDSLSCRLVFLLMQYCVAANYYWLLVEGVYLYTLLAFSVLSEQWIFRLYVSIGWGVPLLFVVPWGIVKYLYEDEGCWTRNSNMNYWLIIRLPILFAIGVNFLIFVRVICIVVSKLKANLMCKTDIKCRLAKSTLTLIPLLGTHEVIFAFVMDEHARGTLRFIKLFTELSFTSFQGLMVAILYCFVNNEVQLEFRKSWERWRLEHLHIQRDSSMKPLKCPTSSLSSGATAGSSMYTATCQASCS

[3] = target: T2, Neuropeptide Y receptor type 2 (Homo sapiens, UniProt P49146); assay: Agonist activity at human NPY2R expressed in HEK293 cells assessed as inhibition of adenosine-induced stimulation of cAMP accumulation by FRET assay; format: functional, cell-based
T2 sequence (P49146 whole entry): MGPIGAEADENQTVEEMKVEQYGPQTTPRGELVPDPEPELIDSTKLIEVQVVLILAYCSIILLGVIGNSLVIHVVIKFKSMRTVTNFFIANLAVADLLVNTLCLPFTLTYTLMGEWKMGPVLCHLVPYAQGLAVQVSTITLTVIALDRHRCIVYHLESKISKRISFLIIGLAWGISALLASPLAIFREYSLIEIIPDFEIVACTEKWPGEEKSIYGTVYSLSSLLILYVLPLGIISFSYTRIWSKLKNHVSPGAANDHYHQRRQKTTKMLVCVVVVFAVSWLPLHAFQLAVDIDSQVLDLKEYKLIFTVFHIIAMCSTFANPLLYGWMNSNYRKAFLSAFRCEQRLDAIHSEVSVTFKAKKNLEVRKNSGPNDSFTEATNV

[4] = target: T3, Neuropeptide Y receptor type 1 (Homo sapiens, UniProt P25929); assay: Agonist activity at human NPY1R expressed in HEK293 cells assessed as inhibition of adenosine-induced stimulation of cAMP accumulation by FRET assay; format: functional, cell-based
T3 sequence (P25929 whole entry): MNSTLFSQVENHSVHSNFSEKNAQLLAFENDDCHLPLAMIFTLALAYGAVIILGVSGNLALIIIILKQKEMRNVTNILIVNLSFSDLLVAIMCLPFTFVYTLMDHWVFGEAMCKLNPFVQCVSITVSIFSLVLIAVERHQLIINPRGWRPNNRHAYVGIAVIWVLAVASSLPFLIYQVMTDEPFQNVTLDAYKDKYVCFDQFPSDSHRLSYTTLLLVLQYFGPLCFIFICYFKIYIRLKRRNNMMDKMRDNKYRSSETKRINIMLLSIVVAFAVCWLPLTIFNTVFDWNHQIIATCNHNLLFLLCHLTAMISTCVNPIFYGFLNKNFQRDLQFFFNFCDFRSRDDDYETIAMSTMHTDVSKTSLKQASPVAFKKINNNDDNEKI

[5] = target: Glucagon receptor (Rattus norvegicus, UniProt P30082); assay: Agonist activity at rat glucagon receptor expressed in HEK293 cells assessed as stimulation of cAMP accumulation by FRET assay; format: functional, cell-based
Glucagon receptor, sequence (P30082 whole entry): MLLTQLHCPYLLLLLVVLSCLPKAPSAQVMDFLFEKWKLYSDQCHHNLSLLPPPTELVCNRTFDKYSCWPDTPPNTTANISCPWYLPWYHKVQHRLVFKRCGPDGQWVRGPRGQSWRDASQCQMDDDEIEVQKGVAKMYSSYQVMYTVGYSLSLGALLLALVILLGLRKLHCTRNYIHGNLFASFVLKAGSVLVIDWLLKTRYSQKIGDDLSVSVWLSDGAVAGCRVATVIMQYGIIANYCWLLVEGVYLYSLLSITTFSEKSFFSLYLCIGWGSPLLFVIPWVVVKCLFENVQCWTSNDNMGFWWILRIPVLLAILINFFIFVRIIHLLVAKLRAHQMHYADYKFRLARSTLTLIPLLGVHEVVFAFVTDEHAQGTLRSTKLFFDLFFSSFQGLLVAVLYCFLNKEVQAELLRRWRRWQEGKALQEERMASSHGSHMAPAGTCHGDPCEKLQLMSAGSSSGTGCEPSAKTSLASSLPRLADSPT

[6] = target: T1, Glucagon-like peptide 1 receptor; assay: Agonist activity at human GLP-1R expressed in HEK293 cells assessed as stimulation of cAMP accumulation in presence of GLP-1R antagonist exendin9-39 by FRET assay; format: functional, cell-based
Outline: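 HEK293 cells stably expressing human GLP-1R, transduced with H188 cAMP FRET reporter (16 h, MOI 25), read in SES (pH 7.4, 11 mM glucose, 0.1% BSA). Antagonist Ex(9–39) added 20 min before agonist. Excitation 435 nm; 485/535 emission ratio baseline-normalized, read in real time. Triplicate independent runs; EC50 by nonlinear regression of peak FRET values.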

[7] = target: T4, Neuropeptide Y receptor type 2 (Homo sapiens) (UniProt P49146); assay: Agonist activity at human NPY2R expressed in HEK293 cells assessed as inhibition of adenosine-induced stimulation of cAMP accumulation in presence of NPY2-R antagonist […] by FRET assay; format: functional, cell-based
T4 sequence (whole entry): T2 sequence (P49146 whole entry)

[8] = target: T5, Glucagon-like peptide 1 receptor (Rattus norvegicus, UniProt P32301); assay: Agonist activity at rat GLP-1R expressed in HEK293 cells assessed as stimulation of cAMP accumulation by FRET assay; format: functional, cell-based
T5 sequence (P32301 whole entry): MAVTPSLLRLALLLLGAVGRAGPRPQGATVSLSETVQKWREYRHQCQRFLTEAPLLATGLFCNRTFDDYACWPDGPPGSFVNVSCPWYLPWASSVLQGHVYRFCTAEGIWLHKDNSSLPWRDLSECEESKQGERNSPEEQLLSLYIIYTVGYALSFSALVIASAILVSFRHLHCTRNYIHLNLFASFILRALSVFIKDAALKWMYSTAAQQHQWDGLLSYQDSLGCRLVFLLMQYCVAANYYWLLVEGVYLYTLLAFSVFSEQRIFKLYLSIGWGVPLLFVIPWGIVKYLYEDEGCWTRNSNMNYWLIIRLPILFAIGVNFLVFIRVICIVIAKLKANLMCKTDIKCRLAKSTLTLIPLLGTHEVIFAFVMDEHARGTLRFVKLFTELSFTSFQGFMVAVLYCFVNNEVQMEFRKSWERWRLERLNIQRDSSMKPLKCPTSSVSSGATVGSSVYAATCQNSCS

[9] = target: T1, Glucagon-like peptide 1 receptor; assay: Displacement of GLP-1-red from human GLP-1R expressed in CHO-K1 cells by fluorescent competitive binding assay; format: cell-based
[10] = test system: Pancreatic islet; assay: Stimulation of glucose stimulated insulin secretion in rat pancreatic islets at 50 nM in presence of 10 mM glucose incubated for 60 mins; format: functional, tissue-based
[11] = test system: Pancreatic islet; assay: Stimulation of glucose stimulated insulin secretion in rat pancreatic islets at 50 nM in presence of 3 mM glucose incubated for 60 mins; format: functional, tissue-based
[12] = Half life in Sprague-Dawley rat liver microsomes at 30 uM in presence of NADPH by HPLC analysis; format: ADME, Microsome
[13] = Intrinsic clearance in Sprague-Dawley rat liver microsomes at 30 uM in presence of NADPH by HPLC analysis; format: ADME, Microsome
[14] = test system: Rattus norvegicus; assay: Suppression of cumulative food intake in lean Sprague-Dawley rat at 10 to 20 nmol/kg dosed daily for 2 days relative to control; format: functional; conditions: dose 10-20 nmol/kg, time 2 day
[15] = test system: Rattus norvegicus; assay: Suppression of cumulative food intake in lean Sprague-Dawley rat at 0.3 to 60 nmol/kg dosed daily for 2 days; format: functional, organism-based; conditions: dose 0.3-60 nmol/kg, time 2.0 day
[16] = test system: Rattus norvegicus; assay: Suppression of food intake in Sprague-Dawley rat model of DIO at 10 nmol/kg dosed daily for 5 days; format: functional, organism-based; conditions: time 5.0 day
[17] = test system: Rattus norvegicus; assay: Suppression of body weight in Sprague-Dawley rat model of DIO at 10 nmol/kg dosed daily for 5 days; format: functional; conditions: time 5 day
[18] = test system: Rattus norvegicus; assay: Suppression of fasting blood glucose in Sprague-Dawley rat model of DIO at 10 nmol/kg dosed daily for 5 days; format: functional, organism-based; conditions: time 5.0 day
[19] = test system: Rattus norvegicus; assay: Suppression of blood glucose level in prediabetic Sprague-Dawley rat model of DIO assessed as reduction in post-dextrose bolus blood glucose at 10 nmol/kg dosed daily for 5 days by IPGTT method; format: functional, organism-based; conditions: time 5.0 day
[20] = test system: Suncus murinus; assay: Improvement in glucose clearance in musk shrew at 10 nmol/kg, ip measured 20 to 60 mins following glucose administration by IPGTT method; format: functional, organism-based; conditions: time 20-60 min
Outline: (§1)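 Male musk shrews (~8 months, 60–65 g, n = 9), within-subject counterbalanced. Baseline tail glucose by glucometer, then IP drug or saline (1 mL/100 g); 30 min later IP glucose 2 g/kg, glucose read at 20, 40, 60 and 120 min.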

[21] = test system: Suncus murinus; assay: Improvement in glucose clearance in musk shrew assessed as increase in plasma glucose clearing rate at 10 nmol/kg, ip measured 20 to 60 mins following glucose administration by IPGTT method; format: functional, organism-based; conditions: time 20-60 min; outline: as §1
[22] = Toxicity in musk shrew assessed as induction of emesis at 10 to 60 nmol/kg, ip measured after 120 mins; format: organism-based; conditions: suncus murinus, in vivo, 2 h, dose 10-60 nmol/kg
[23] = Toxicity in lean Sprague-Dawley rat assessed as induction at 0.3 to 60 nmol/kg dosed daily for 2 days by kaolin consumption assay; conditions: in vivo, 48 h

For “H-H[dS]QGTFTSDLSKYLEEEAVREFIAWLKNGGPSRHYLNLVTRQRY-NH2”, the Activity [1] was “Active”, the EC50 [2] was 0.00033 µM and the IC50 [3] was 0.01 µM. For the same molecule, the IC50 [4] was 0.027 µM, the EC50 [5] was over 3 µM and the Activity [6] was “inactive”. For the same molecule, the Activity [7] was “inactive”, the EC50 [8] was 0.00048 µM and the IC50 [9] was 0.113 µM. For the same molecule, the Activity [10] was “Active”, the Activity [11] was “inactive” and the half-life at 30 µM [12] was 2.27 h. For the same molecule, the microsomal CLint at 30 µM [13] was 32.5 µL/min/mg, the Activity [14] was 71.4% and the Activity [15] was “Dose-dependent effect”. For the same molecule, the Activity [16] was “Active”, the Activity [17] was 5% and the Activity [18] was “Active”. For the same molecule, the Activity [19] was “Active”, the Activity [20] was “Active” and the Activity [21] was “Active”. For the same molecule, the Activity [22] was “Non-Toxic” and the Activity [23] was “Non-Toxic”.

With `CC[C@H](C)[C@H](NC(=O)C(Cc1ccccc1)NC(=O)[C@H](CC(C)C)NC(=O)[C@H](CCCNC(=N)N)NC(=O)[C@@H](NC(=O)[C@H](C)NC(=O)[C@H](CCC(=O)O)NC(=O)[C@H](CCC(=O)O)NC(=O)[C@H](CCC(=O)O)NC(=O)[C@H](CCSC)NC(=O)[C@H](CCC(N)=O)NC(=O)[C@H](CCCCN)NC(=O)[C@H](CO)NC(=O)[C@H](CC(C)C)NC(=O)[C@H](CC(=O)O)NC(=O)[C@H](CO)NC(=O)[C@@H](NC(=O)[C@H](Cc1ccccc1)NC(=O)[C@@H](NC(=O)CNC(=O)[C@H](CCC(N)=O)NC(=O)[C@H](CO)NC(=O)[C@@H](N)Cc1cnc[nH]1)[C@@H](C)O)[C@@H](C)O)C(C)C)C(=O)N[C@@H](CCC(=O)O)C(=O)N[C@@H](Cc1c[nH]c2ccccc12)C(=O)N[C@@H](CC(C)C)C(=O)N[C@@H](CCCCN)C(=O)N[C@@H](CC(N)=O)C(=O)NCC(=O)NCC(=O)N1CCC[C@@H]1C(=O)N[C@@H](CO)C(=O)N[C@@H](CCCNC(=N)N)C(=O)N[C@@H](Cc1cnc[nH]1)C(=O)N[C@@H](Cc1ccc(O)cc1)C(=O)N[C@@H](CC(C)C)C(=O)N[C@@H](CC(N)=O)C(=O)N[C@@H](CC(C)C)C(=O)N[C@H](C(=O)N[C@H](C(=O)N[C@@H](CCCNC(=N)N)C(=O)N[C@@H](CCC(N)=O)C(=O)N[C@@H](CCCNC(=N)N)C(=O)N[C@@H](Cc1ccc(O)cc1)C(=O)O)[C@@H](C)O)C(C)C` (some centres undefined) the EC50 ([2]; hek293) was 0.00024 µM, the IC50 ([3]; hek293) was 0.032 µM and the EC50 ([5]; hek293) was 0.03 µM. It also gave an EC50 ([8]; hek293) of 0.00012 µM and an IC50 ([9]; cho-k1) of 0.0275 µM.

“H-HSQGTFTSDLSKQMEEEAVRLFIEWLKNRYYASLRRHYLNLVTRQRY-NH2” showed an IC50 [4] of 0.082 µM, an EC50 [5] of over 3 µM and an IC50 [9] of over 1 µM.

With `CC[C@H](C)[C@H](NC(=O)C(Cc1ccccc1)NC(=O)[C@H](CC(C)C)NC(=O)[C@H](CCCNC(=N)N)NC(=O)[C@@H](NC(=O)[C@H](C)NC(=O)[C@H](CCC(=O)O)NC(=O)[C@H](CCC(=O)O)NC(=O)[C@H](CCC(=O)O)NC(=O)[C@H](CCSC)NC(=O)[C@H](CCC(N)=O)NC(=O)[C@H](CCCCN)NC(=O)[C@H](CO)NC(=O)[C@H](CC(C)C)NC(=O)[C@H](CC(=O)O)NC(=O)[C@H](CO)NC(=O)[C@@H](NC(=O)[C@H](Cc1ccccc1)NC(=O)[C@@H](NC(=O)CNC(=O)[C@H](CCC(N)=O)NC(=O)[C@H](CO)NC(=O)[C@@H](N)Cc1cnc[nH]1)[C@@H](C)O)[C@@H](C)O)C(C)C)C(=O)N[C@@H](CCC(=O)O)C(=O)N[C@@H](Cc1c[nH]c2ccccc12)C(=O)N[C@@H](CC(C)C)C(=O)N[C@@H](CCCCN)C(=O)N[C@@H](CC(N)=O)C(=O)N[C@@H](CCCNC(=N)N)C(=O)N[C@@H](Cc1cnc[nH]1)C(=O)N[C@@H](Cc1ccc(O)cc1)C(=O)N[C@@H](CC(C)C)C(=O)N[C@@H](CC(N)=O)C(=O)N[C@@H](CC(C)C)C(=O)N[C@H](C(=O)N[C@H](C(=O)N[C@@H](CCCNC(=N)N)C(=O)N[C@@H](CCC(N)=O)C(=O)N[C@@H](CCCNC(=N)N)C(=O)N[C@@H](Cc1ccc(O)cc1)C(=O)O)[C@@H](C)O)C(C)C` (some centres undefined) (H-HSQGTFTSDLSKQMEEEAVRL[ξF]IEWLKNRHYLNLVTRQRY-OH) the EC50 [2] was 0.000533 µM, the IC50 [3] was 0.061 µM and the EC50 [5] was over 3 µM. For the same molecule, the IC50 [9] was 0.321 µM.

In the case of “H-HSQGTFTSDLSKQMEEWAVRLFIEWLKNGGPSRYYASLRRHYLNLVTRQRY-NH2”, the EC50 [2] is reported as 0.0023 µM, the IC50 [3] is reported as 0.025 µM and the EC50 [5] is reported as over 3 µM. The IC50 [9] was over 1 µM.
